# Assay results from ChEMBL document CHEMBL1275449, “Potent in vitro antifungal activities of naturally occurring acetylenic acids” (Antimicrob Agents Chemother, 2008).
# Assays:
# [1] = test system: Trichophyton mentagrophytes; assay: Antifungal activity against Trichophyton mentagrophytes ATCC 9533 by CLSI method; assay type: functional, organism-based
# In short: (§1)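 Growth scraped from 1- to 6-week-old potato dextrose slants and filtered through Miracloth. Diluted in 5% Alamar blue-RPMI 1640 (MOPS pH 7.0) to 2.7 × 10⁴ CFU/ml. Eleven twofold dilutions in duplicate. Fluorescence at 544 nm excitation/590 nm emission read before and after 35°C, 5 days. IC50 fitted from percent growth. MIC taken as no detectable growth; MFC from clear or blue wells plated on PD agar.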
# Pichia kudriavzevii = assay: Antifungal activity against Candida krusei ATCC 6258 after 48 hrs by CLSI method; assay type: functional, organism-based; conditions: ATCC 6258, 48 h
# In short: (§2)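 Candida inocula came from 24–72-h SD agar colonies suspended in saline. They were diluted by OD630 standard curve into RPMI 1640 (0.2% dextrose, 0.03% glutamine, 0.165 M MOPS, pH 7.0) to 1.5 × 10³ CFU/ml. Compounds were run as 11 twofold dilutions in 20% DMSO-saline, in duplicate, at 35°C for 48 h, with OD530 read before and after. Percent growth at the top concentration, IC50, MIC, and MFC (SD agar plating) were derived.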
# SK-MEL = assay: Cytotoxicity against human SK-MEL cells up to 32 uM by neutral red method; assay type: cell-based
# In short: (§3)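 Neutral red uptake cytotoxicity, top concentration 32 μM.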
# Aspergillus fumigatus [2] = assay: Antifungal activity against Aspergillus fumigatus ATCC 204305 after 48 h by CLSI method; conditions: ATCC 204305, 48 h
# Aspergillus fumigatus [3] = assay: Antifungal activity against Aspergillus fumigatus ATCC 90906 after 48 h by CLSI method; conditions: ATCC 90906, 48 h
# Nakaseomyces glabratus = assay: Antifungal activity against Candida glabrata ATCC 90030 after 48 hrs by CLSI methodCandida glabrata; assay type: functional, organism-based; conditions: ATCC 90030, 48 h; in short: as §2
# Candida parapsilosis = assay: Antifungal activity against Candida parapsilosis ATCC 22019 after 48 hrs by CLSI method; assay type: functional, organism-based; conditions: Lodderomyces parapsilosis, ATCC 22019, 48 h
# In short: (§4)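 Yeast suspensions made from 3-5 colonies off 24-72 h SD agar plates in saline. They were diluted by OD630 standard curve in RPMI 1640 (0.2% dextrose, 0.03% glutamine, 0.165 M MOPS, pH 7.0) to 1.5 × 10³ CFU/ml. Twofold dilutions (11 concentrations, 20% DMSO-saline) run in duplicate. OD530 read before and after 35°C, 48 h. Line values are top test concentrations; no-growth endpoints give MIC/MFC.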
# Candida albicans [4] = assay: Antifungal activity against Candida albicans ATCC 200955 after 48 hrs by CLSI method; assay type: functional, organism-based; conditions: ATCC 200955, 48 h
# In short: (§5)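 CLSI broth microdilution. Colonies from 24–72 h SD agar suspended in saline and sized by OD630 standard curve. Inoculum 1.5 × 10³ CFU/ml (final) in RPMI 1640 (0.2% dextrose, 0.03% glutamine, 0.165 M MOPS, pH 7.0). Twofold dilutions (11 levels) from 20% DMSO-saline, in duplicate. 35°C for 48 h, OD530 read before and after. IC50 fitted from % growth. MIC: no detectable growth. MFC: subculture onto SD agar.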
# BT-549 = assay: Cytotoxicity against human BT549 cells up to 32 uM by neutral red method; assay type: cell-based; in short: as §3
# Candida albicans [5] = assay: Antifungal activity against Fluconazole resistant Candida albicans clinical isolate 1 after 48 hrs by CLSI method; assay type: functional, organism-based; in short: as §5
# Candida albicans [6] = assay: Antifungal activity against Candida albicans ATCC 60193 after 48 hrs by CLSI method; assay type: functional, organism-based; conditions: ATCC 60193, 48 h; in short: as §5
# Candida albicans [7] = assay: Antifungal activity against Candida albicans ATCC 14053 after 48 hrs by CLSI method; assay type: functional, organism-based; conditions: ATCC 14053, 48 h; in short: as §5
# Candida tropicalis = assay: Antifungal activity against Candida tropicalis ATCC 750 after 48 hrs by CLSI method; assay type: functional, organism-based; conditions: ATCC 750, 48 h; in short: as §4
# Candida albicans [8] = assay: Antifungal activity against Candida albicans ATCC 32354 after 48 hrs by CLSI method; assay type: functional, organism-based; conditions: ATCC 32354, 48 h; in short: as §5
# [9] = test system: Trichophyton mentagrophytes; assay: Antifungal activity against Trichophyton mentagrophytes ATCC MYA-4439 by CLSI method; assay type: functional, organism-based; in short: as §1
# Trichophyton rubrum [10] = assay: Antifungal activity against Trichophyton rubrum ATCC 10218 by CLSI method; assay type: functional, organism-based; in short: as §1
# LLC-PK1 = assay: Cytotoxicity against pig LLC-PK1 cells up to 32 uM by neutral red method; assay type: cell-based, Sus scrofa; in short: as §3
# Cryptococcus neoformans [11] = assay: Antifungal activity against Cryptococcus neoformans ATCC 90113 after 72 hrs by CLSI method; assay type: functional, organism-based; conditions: ATCC 90113, 72 h
# In short: (§6)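 SD broth replaced RPMI because growth in RPMI was poor; other CLSI conditions were kept. Inoculum was 1.5 × 10³ CFU/ml from colonies on SD agar, checked by plating. Twofold serial dilutions (11 concentrations) in 20% DMSO-saline were tested in duplicate. OD530 was read before and after incubation at 35°C for 72 h. Percent growth gave IC50; the MIC is the lowest concentration with no detectable growth.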
# Vero = assay: Cytotoxicity against African green monkey Vero cells up to 32 uM by neutral red method; assay type: cell-based; conditions: chlorocebus sabaeus; in short: as §3
# Trichophyton rubrum [12] = assay: Antifungal activity against Trichophyton rubrum ATCC MYA-4438 by CLSI method; assay type: functional, organism-based; in short: as §1
# Candida albicans [13] = assay: Antifungal activity against Candida albicans ATCC 90028 after 48 hrs by CLSI method; assay type: functional, organism-based; conditions: ATCC 90028, 48 h; in short: as §5
# Candida albicans [14] = assay: Antifungal activity against Fluconazole resistant Candida albicans clinical isolate 17 after 48 hrs by CLSI method; assay type: functional, organism-based; in short: as §5
# KB = assay: Cytotoxicity against human KB cells up to 32 uM by neutral red method; assay type: cell-based; in short: as §3
# SK-OV-3 = assay: Cytotoxicity against human SKOV3 cells up to 32 uM by neutral red method; assay type: cell-based; in short: as §3
# Aspergillus flavus = assay: Antifungal activity against Aspergillus flavus ATCC 204304 after 48 h by CLSI method; conditions: ATCC 204304, 48 h
# Aspergillus niger = assay: Antifungal activity against Aspergillus niger ATCC 16404 after 48 h by CLSI method; conditions: ATCC 16404, 48 h
# Cryptococcus neoformans [15] = assay: Antifungal activity against Cryptococcus neoformans ATCC 66031 after 72 hrs by CLSI method; assay type: functional, organism-based; conditions: ATCC 66031, 72 h; in short: as §6
structure (smiles),measurement,setting,value
CCCCCCCCCC#CCCCCC(=O)O,IC50,[1],2.3 µM
same,MFC,[1],6.2 µM
same,MIC,[1],4.6 µM
same,IC50,Pichia kudriavzevii,2.9 µM
same,MFC,Pichia kudriavzevii,49.5 µM
same,MIC,Pichia kudriavzevii,6.2 µM
same,Activity,SK-MEL,Non-toxic
same,IC50,Aspergillus fumigatus [2],9.4 µM
same,MFC,Aspergillus fumigatus [2],198 µM
same,MIC,Aspergillus fumigatus [2],37.1 µM
same,IC50,Aspergillus fumigatus [3],166 µM
same,IC50,Nakaseomyces glabratus,> 198 µM
same,IC50,Candida parapsilosis,> 198 µM
same,IC50,Candida albicans [4],47.8 µM
same,MIC,Candida albicans [4],198 µM
same,Activity,BT-549,Non-toxic
same,IC50,Candida albicans [5],40.5 µM
same,MIC,Candida albicans [5],99.1 µM
same,IC50,Candida albicans [6],85.9 µM
same,IC50,Candida albicans [7],81.8 µM
same,IC50,Candida tropicalis,29.5 µM
same,MFC,Candida tropicalis,99.1 µM
same,MIC,Candida tropicalis,74.3 µM
same,IC50,Candida albicans [8],50.3 µM
same,MIC,Candida albicans [8],198 µM
same,IC50,[9],3.9 µM
same,MFC,[9],12.4 µM
same,MIC,[9],9.3 µM
same,IC50,Trichophyton rubrum [10],8.7 µM
same,MFC,Trichophyton rubrum [10],24.8 µM
same,MIC,Trichophyton rubrum [10],24.8 µM
same,Activity,LLC-PK1,Non-toxic
same,IC50,Cryptococcus neoformans [11],52.4 µM
same,Activity,Vero,Non-toxic
same,IC50,Trichophyton rubrum [12],3.8 µM
same,MFC,Trichophyton rubrum [12],198 µM
same,MIC,Trichophyton rubrum [12],31 µM
same,IC50,Candida albicans [13],56.8 µM
same,MIC,Candida albicans [13],99.1 µM
same,IC50,Candida albicans [14],23.3 µM
same,MFC,Candida albicans [14],198 µM
same,MIC,Candida albicans [14],99.1 µM
same,Activity,KB,Non-toxic
same,Activity,SK-OV-3,Non-toxic
same,IC50,Aspergillus flavus,106 µM
same,MFC,Aspergillus flavus,198 µM
same,MIC,Aspergillus flavus,198 µM
same,IC50,Aspergillus niger,101 µM
same,IC50,Cryptococcus neoformans [15],1.2 µM
same,MFC,Cryptococcus neoformans [15],99.1 µM
same,MIC,Cryptococcus neoformans [15],49.5 µM
CCCCCCCCCCC#CCCCCC(=O)O,IC50,[1],3.7 µM
same,MFC,[1],11.7 µM
same,MIC,[1],7.3 µM
same,IC50,Pichia kudriavzevii,1.9 µM
same,MIC,Pichia kudriavzevii,4.4 µM
same,Activity,SK-MEL,Non-toxic
same,IC50,Aspergillus fumigatus [2],36.6 µM
same,MIC,Aspergillus fumigatus [2],141 µM
same,IC50,Nakaseomyces glabratus,> 188 µM
same,IC50,Candida albicans [4],66.7 µM
same,Activity,BT-549,Non-toxic
same,IC50,Candida albicans [5],82.2 µM
same,IC50,Candida albicans [6],150 µM
same,IC50,Candida albicans [7],> 188 µM
same,IC50,Candida tropicalis,49.1 µM
same,IC50,Candida albicans [8],188 µM
same,IC50,[9],3 µM
same,MFC,[9],5.9 µM
same,MIC,[9],5.9 µM
same,IC50,Trichophyton rubrum [10],6.5 µM
same,MFC,Trichophyton rubrum [10],23.5 µM
same,MIC,Trichophyton rubrum [10],17.6 µM
same,Activity,LLC-PK1,Non-toxic
same,IC50,Cryptococcus neoformans [11],> 188 µM
same,Activity,Vero,Non-toxic
same,IC50,Trichophyton rubrum [12],4.1 µM
same,MIC,Trichophyton rubrum [12],29.3 µM
same,IC50,Candida albicans [13],95.4 µM
same,IC50,Candida albicans [14],18.8 µM
same,MIC,Candida albicans [14],70.4 µM
same,Activity,KB,Non-toxic
same,Activity,SK-OV-3,Non-toxic
same,IC50,Aspergillus niger,> 188 µM
same,IC50,Cryptococcus neoformans [15],1.2 µM
same,MIC,Cryptococcus neoformans [15],188 µM
